What was measured:
Assay type in all cases: biochemical
Conditions in all cases: 10 μM
[1] = molecular target: T1, mABHD6 (Mus musculus, UniProt Q8R2Y0); assay: gel-based ABPP, mouse brain membrane proteome
T1 sequence (Q8R2Y0 1-336): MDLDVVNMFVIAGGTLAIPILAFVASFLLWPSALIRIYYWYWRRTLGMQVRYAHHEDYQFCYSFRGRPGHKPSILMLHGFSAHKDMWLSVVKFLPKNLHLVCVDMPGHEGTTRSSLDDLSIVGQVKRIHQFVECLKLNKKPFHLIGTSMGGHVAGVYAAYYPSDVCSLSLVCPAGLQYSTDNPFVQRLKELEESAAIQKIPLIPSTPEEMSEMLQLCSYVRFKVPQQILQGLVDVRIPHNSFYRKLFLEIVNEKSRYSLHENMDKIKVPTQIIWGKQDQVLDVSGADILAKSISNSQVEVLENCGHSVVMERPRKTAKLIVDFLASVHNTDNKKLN
Procedure, shortened: (§1)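 Mouse brain was dounce-homogenized in 20 mM HEPES pH 7.2 with DTT, MgCl2 and benzonase. The membrane pellet from ultracentrifugation (100,000g, 45 min, 4 °C) was used at 2 μg/μL. It was preincubated with test compound in DMSO (30 min, rt), then labeled with MB064 (250 nM) or FP-TAMRA (500 nM) for 15 min at rt. Samples ran on 10% SDS-PAGE; fluorescence was normalized to Coomassie staining.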

[2] = molecular target: T2, hPLA2G4E (Homo sapiens, UniProt Q3MJ16); assay: gel-based ABPP with FP-TAMRA, hPLA2G4E-overexpressing membrane lysate
T2 sequence (Q3MJ16 1-868): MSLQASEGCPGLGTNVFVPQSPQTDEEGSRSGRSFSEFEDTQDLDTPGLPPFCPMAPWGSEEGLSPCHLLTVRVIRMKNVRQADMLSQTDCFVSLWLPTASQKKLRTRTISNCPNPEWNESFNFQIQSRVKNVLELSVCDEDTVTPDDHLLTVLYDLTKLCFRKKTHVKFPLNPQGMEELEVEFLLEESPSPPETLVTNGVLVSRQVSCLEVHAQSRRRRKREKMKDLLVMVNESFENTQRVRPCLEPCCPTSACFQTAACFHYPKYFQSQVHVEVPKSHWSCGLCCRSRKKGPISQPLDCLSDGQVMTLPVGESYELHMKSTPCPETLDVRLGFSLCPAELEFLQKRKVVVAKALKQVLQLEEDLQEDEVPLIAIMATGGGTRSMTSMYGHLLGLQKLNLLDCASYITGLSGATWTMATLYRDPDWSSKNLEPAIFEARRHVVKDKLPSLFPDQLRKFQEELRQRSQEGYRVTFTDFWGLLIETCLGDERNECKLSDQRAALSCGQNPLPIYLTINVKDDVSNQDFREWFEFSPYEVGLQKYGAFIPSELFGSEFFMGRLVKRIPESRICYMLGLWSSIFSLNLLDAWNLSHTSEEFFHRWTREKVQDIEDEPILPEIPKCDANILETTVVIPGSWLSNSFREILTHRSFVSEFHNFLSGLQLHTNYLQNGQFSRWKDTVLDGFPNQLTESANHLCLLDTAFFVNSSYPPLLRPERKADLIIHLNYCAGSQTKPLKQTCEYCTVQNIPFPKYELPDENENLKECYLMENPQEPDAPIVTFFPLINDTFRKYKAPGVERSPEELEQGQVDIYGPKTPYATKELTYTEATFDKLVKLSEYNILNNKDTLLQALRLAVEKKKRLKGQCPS
Procedure, shortened: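 Membrane lysate from hPLA2G4E-overexpressing cells (1 μg/μL) was preincubated with test compound in DMSO (30 min, rt), then labeled with FP-TAMRA (50 nM, 5 min, rt). Proteins were denatured in Laemmli buffer and resolved on 8% acrylamide SDS-PAGE. In-gel fluorescence was normalized to Coomassie staining.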

[3] = molecular target: T3, mDAGLα (Mus musculus, UniProt Q6WQJ1); assay: gel-based ABPP, mouse brain membrane proteome
T3 sequence (Q6WQJ1 1-1044): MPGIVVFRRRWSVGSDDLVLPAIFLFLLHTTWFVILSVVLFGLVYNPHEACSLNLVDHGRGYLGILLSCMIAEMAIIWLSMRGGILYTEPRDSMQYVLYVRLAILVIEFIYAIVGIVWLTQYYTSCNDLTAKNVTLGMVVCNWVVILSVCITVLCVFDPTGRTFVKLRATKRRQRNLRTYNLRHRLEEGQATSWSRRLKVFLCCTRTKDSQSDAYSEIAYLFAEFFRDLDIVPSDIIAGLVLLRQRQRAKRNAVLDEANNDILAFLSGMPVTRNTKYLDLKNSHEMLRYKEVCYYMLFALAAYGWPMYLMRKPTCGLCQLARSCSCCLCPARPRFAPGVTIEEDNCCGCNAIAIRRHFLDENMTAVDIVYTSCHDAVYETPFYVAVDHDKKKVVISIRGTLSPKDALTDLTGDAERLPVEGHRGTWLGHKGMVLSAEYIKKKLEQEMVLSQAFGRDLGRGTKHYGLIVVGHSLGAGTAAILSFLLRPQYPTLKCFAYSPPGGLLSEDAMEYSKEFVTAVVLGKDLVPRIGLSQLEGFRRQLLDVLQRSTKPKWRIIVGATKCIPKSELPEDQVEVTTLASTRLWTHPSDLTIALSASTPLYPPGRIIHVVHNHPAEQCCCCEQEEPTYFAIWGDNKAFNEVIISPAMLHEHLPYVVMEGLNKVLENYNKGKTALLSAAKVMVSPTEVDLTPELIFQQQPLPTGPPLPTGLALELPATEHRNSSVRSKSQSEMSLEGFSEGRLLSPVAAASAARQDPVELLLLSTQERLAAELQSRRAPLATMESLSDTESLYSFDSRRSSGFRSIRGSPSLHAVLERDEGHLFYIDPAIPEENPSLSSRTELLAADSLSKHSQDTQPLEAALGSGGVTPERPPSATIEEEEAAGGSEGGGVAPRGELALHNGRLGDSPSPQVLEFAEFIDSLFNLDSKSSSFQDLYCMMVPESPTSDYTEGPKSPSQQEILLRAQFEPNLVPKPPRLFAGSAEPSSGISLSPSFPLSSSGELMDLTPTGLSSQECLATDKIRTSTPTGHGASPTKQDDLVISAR
Procedure, shortened: as §1

inhibition of ABHD6 (in words) [1]: not inhibited
inhibition of PLA2G4E (in words) [2]: not inhibited
inhibition of DAGLα (in words) [3]: not inhibited
SMILES: O=C(CCCc1ccccc1)C(=O)NCCc1ccc(Oc2ccccc2)cc1 [Compound 51, 2-Oxo-N-(4-phenoxyphenethyl)-5-phenylpentanamide]
